Each structure is given as a SMILES string.

Series [1] addresses T1, Programmed cell death protein 1/Programmed cell death 1 ligand 1 (Homo sapiens, UniProt Q9NZQ7). Briefly: Inhibition of His-tagged PD-1 (unknown origin)/hFc-tagged PD-L1 (unknown origin) protein-protein interaction incubated for 15 mins by HTRF assay. It is filed as protein-complex assay. The procedure, abridged: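 Small molecules were tested as 10-fold dilution series at a constant final 0.2% DMSO. IC50 came from a four-parameter variable-slope fit of normalized data, with three independent repeats.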
On the technique in general: Time-resolved FRET reads energy transfer from a long-lived donor to a nearby acceptor.

Series [2] concerns the target Programmed cell death 1 ligand 1 (Homo sapiens) (UniProt Q9NZQ7). Nature of the series: Inhibition of [89Zr]Zr-atezolizumab binding from human PD-L1 transfected in CHO cells assessed as radioligand activity at 5000 nM preincubated for 30 mins followed by [89Zr]Zr-atezolizumab addition measured after 60 mins by Wizard2 gamma counter analysis (reference value: 8.4 %). To be noted: time 90.0 min. Type of series: cell-based. Details: scale not given: the % may be the effect or the level left; call rule not given here.

A short description of series [3]: Drug uptake in mouse B16-F10 cells expressing PD-L1 in xenograft model. Type of series: ADME, cell-based. To be noted: in vivo.
Series [4] relates to CHO. Briefly: Biodistribution in CHO cells expressing hPD-L1 xenografted in NSG mouse co-xenografted with CHO-K1 cells at 31.91 +/- 3.05 MBq measured for 60 mins by micro-PET analysis. Type of series: ADME, organism-based, Cricetulus griseus. The conditions noted are these: chinese hamster, in vivo, 1 h. The method, boiled down: (§1)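 Dynamic whole-body μPET/CT ran up to 60 min and was reconstructed by OSEM3D/MAP. Volumes of interest came from fused PET/CT, with uptake normalized to injected dose and volume as %ID/cc.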

Series [5] in a line: Biodistribution in brain of NSG mouse xenografted with CHO-K1 cells/CHO cells expressing hPD-L1 at 31.91 +/- 3.05 MBq measured for 60 mins by micro-PET analysis. Type of series: ADME, organism-based. The conditions noted are these: in vivo, 1 h. The method, boiled down:
as §1

A short description of series [6]: Biodistribution in lung of NSG mouse xenografted with CHO-K1 cells/CHO cells expressing hPD-L1 at 31.91 +/- 3.05 MBq measured for 30 to 70 mins by Wizard2 gamma counter analysis. Type of series: ADME, organism-based. The conditions noted are these: in vivo, time 30-70 min. The method, boiled down:
(§2)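 Male NSG mice, 8–10 weeks old, carried subcutaneous CHO-K1 and CHO-hPD-L1 xenografts on opposite flanks (1.5 × 10^6 cells each in PBS/matrigel 1:1). Eleven days after inoculation, radiotracer was injected into the lateral tail vein under isoflurane. Organs were collected at 30, 40 and 70 min, wet-weighed and gamma-counted for 30 s. Counts were background- and decay-corrected to injection, expressed as %ID/g.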

The nature of series [7]: Stability in mouse plasma assessed as compound remaining measured for 60 mins by HPLC analysis. Type of series: ADME, cell-free. The conditions noted are these: read-out: Stability. The method, boiled down:
(§3)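 Formulated radiotracer (25 μL) was incubated in 1250 μL pooled mouse or human plasma at 37 °C. At 0, 15, 30 and 60 min, aliquots were quenched with equal-volume MeCN and centrifuged (4 min, 4 °C, 21,380g). Intact tracer (%) was measured by reversed-phase radio-HPLC.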

Series [8] in a line: Biodistribution in gall bladder of NSG mouse xenografted with CHO-K1 cells/CHO cells expressing hPD-L1 at 31.91 +/- 3.05 MBq measured for 60 mins by micro-PET analysis. It is filed as ADME, organism-based. The conditions noted are these: in vivo, 1 h. The method, boiled down: as §1
The nature of series [9]: Biodistribution in liver of NSG mouse xenografted with CHO-K1 cells/CHO cells expressing hPD-L1 at 31.91 +/- 3.05 MBq measured for 30 to 70 mins by Wizard2 gamma counter analysis. The conditions noted are these: in vivo, time 30-70 min. It is filed as ADME, organism-based. The method, boiled down: as §2
Series [10] is described as follows: Biodistribution in kidney of NSG mouse xenografted with CHO-K1 cells/CHO cells expressing hPD-L1 at 31.91 +/- 3.05 MBq measured for 60 mins by micro-PET analysis. It is filed as ADME, organism-based. The conditions noted are these: in vivo, 1 h. The procedure, abridged:
as §1

Series [11] in a line: Biodistribution in kidney of NSG mouse xenografted with CHO-K1 cells/CHO cells expressing hPD-L1 at 31.91 +/- 3.05 MBq measured for 30 to 70 mins by Wizard2 gamma counter analysis. It is filed as ADME, organism-based. To be noted: in vivo, time 30-70 min. The procedure, abridged: as §2
In series [12] the test system is CHO-K1. Briefly: Biodistribution in CHO-K1 cells xenografted in NSG mouse co-xenografted with CHO cells expressing hPD-L1 at 31.91 +/- 3.05 MBq measured for 30 to 70 mins by Wizard2 gamma counter analysis. It is filed as ADME, organism-based, Cricetulus griseus. To be noted: chinese hamster, in vivo, time 30-70 min. The procedure, abridged: as §2
Series [13] concerns CHO-K1. Briefly: Biodistribution in CHO-K1 cells xenografted in NSG mouse co-xenografted with CHO cells expressing hPD-L1 at 31.91 +/- 3.05 MBq measured for 60 mins by micro-PET analysis. Type of series: ADME, organism-based, Cricetulus griseus. To be noted: chinese hamster, in vivo, 1 h. The procedure, abridged:
as §1

The nature of series [14]: Biodistribution in white adipose tissue of NSG mouse xenografted with CHO-K1 cells/CHO cells expressing hPD-L1 at 31.91 +/- 3.05 MBq measured for 60 mins by micro-PET analysis. To be noted: in vivo, 1 h. Type of series: ADME, organism-based. The method, boiled down:
as §1

Series [15] can be described thus: Drug metabolism in white adipose tissue of NSG mouse xenografted with CHO-K1 cells/CHO cells expressing hPD-L1 assessed as accumulation of radiometabolite formation at 31.91 +/- 3.05 MBq measured for 60 mins by micro-PET analysis. Type of series: ADME, tissue-based. The conditions noted are these: in vivo, 1 h.
Series [16] is described as follows: Stability in human plasma assessed as compound remaining measured for 60 mins by HPLC analysis. It is filed as ADME, cell-free. The conditions noted are these: read-out: Stability. The procedure, abridged:
as §3

Series [17] in a line: Biodistribution in intestine of NSG mouse xenografted with CHO-K1 cells/CHO cells expressing hPD-L1 at 31.91 +/- 3.05 MBq measured for 60 mins by micro-PET analysis. Type of series: ADME, organism-based. The conditions noted are these: in vivo, 1 h. The method, boiled down: as §1
Series [18] can be described thus: Biodistribution in liver of NSG mouse xenografted with CHO-K1 cells/CHO cells expressing hPD-L1 at 31.91 +/- 3.05 MBq measured for 60 mins by micro-PET analysis. Type of series: ADME, organism-based. The conditions noted are these: in vivo, 1 h. The method, boiled down: as §1
Series [19] has as its system CHO. Briefly: Biodistribution in CHO cells expressing hPD-L1 xenografted in NSG mouse co-xenografted with CHO-K1 cells at 31.91 +/- 3.05 MBq measured for 30 to 70 mins by Wizard2 gamma counter analysis. It is filed as ADME, organism-based, Cricetulus griseus. To be noted: chinese hamster, in vivo, time 30-70 min. The procedure, abridged: as §2
Series [20] in a line: Drug metabolism in brain of NSG mouse xenografted with CHO-K1 cells/CHO cells expressing hPD-L1 assessed as accumulation of radiometabolite formation at 31.91 +/- 3.05 MBq measured for 60 mins by micro-PET analysis. Type of series: ADME, tissue-based. To be noted: in vivo, 1 h.
A short description of series [21]: Drug uptake in human A-375 cells expressing PD-L1 xenografted in bilateral tumors bearing BALB/c mouse model at ~2.5 MBq measured for 120 mins by autoradiography. It is filed as ADME, cell-based. To be noted: in vivo, 2 h.
A short description of series [22]: Drug uptake in human A-375 cells xenografted in bilateral tumors bearing BALB/c mouse model at ~2.5 MBq measured for 120 mins by autoradiography. It is filed as ADME, cell-based. To be noted: in vivo, 2 h. In general terms: A xenograft is tissue or cells of one species grown in another, often human tumour cells in immunodeficient mice.
Series [23] in a line: Biodistribution in bilateral tumors bearing BALB/c mouse model assessed as ratio of drug uptake in human A-375 cells expressing PD-L1 to drug uptake in human A-375 cells at ~2.5 MBq measured for 120 mins by autoradiography. Type of series: ADME, organism-based, Neoplasm. To be noted: a-375, 2 h.
Series [24] concerns the target T1, Programmed cell death protein 1/Programmed cell death 1 ligand 1. Nature of the series: Inhibition of Ig-tagged PD-1 (unknown origin)/His-tagged PD-L1 (unknown origin) protein-protein interaction preincubated with PD-L1 for 15 mins followed by PD-1 addition measured after 15 mins by HTRF assay. It is filed as protein-complex assay.
Series [25] addresses Programmed cell death 1 ligand 1 (Homo sapiens) (UniProt Q9NZQ7). Briefly: Inhibition of [89Zr]Zr-atezolizumab binding from human PD-L1 transfected in CHO cells assessed as radioligand activity at 200 nM preincubated for 30 mins followed by [89Zr]Zr-atezolizumab addition measured after 60 mins by Wizard2 gamma counter analysis (reference value: 8.4 %). It is filed as cell-based. Details: scale not given: the % may be the effect or the level left. The conditions noted are these: time 90.0 min.

The nature of series [26]: Biodistribution in bilateral tumors bearing BALB/c mouse model assessed as ratio of drug uptake in human A-375 cells expressing PD-L1 to drug uptake in human A-375 cells at ~7.4 MBq measured for 50 mins by micro-PET imaging analysis. Type of series: ADME, organism-based, Neoplasm. The conditions noted are these: a-375, 50 min.
Series [27] in a line: Drug uptake in human A-375 cells xenografted in bilateral tumors bearing BALB/c mouse model at ~7.4 MBq measured for 50 mins by micro-PET imaging analysis. Type of series: ADME, cell-based. The conditions noted are these: in vivo.
Series [28] can be described thus: Drug uptake in human A-375 cells expressing PD-L1 xenografted in bilateral tumors bearing BALB/c mouse model at ~7.4 MBq measured for 50 mins by micro-PET imaging analysis. The conditions noted are these: in vivo. It is filed as ADME, cell-based.

T1 sequence (Q15116 whole entry): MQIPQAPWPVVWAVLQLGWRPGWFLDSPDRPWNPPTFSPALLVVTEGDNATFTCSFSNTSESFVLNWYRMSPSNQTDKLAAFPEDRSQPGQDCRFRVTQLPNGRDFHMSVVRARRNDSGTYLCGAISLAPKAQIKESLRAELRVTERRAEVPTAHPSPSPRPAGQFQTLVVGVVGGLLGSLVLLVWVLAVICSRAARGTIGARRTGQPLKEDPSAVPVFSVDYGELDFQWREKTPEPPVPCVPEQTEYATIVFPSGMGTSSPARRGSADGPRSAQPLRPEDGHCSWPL
T1 sequence (Q9NZQ7 whole entry): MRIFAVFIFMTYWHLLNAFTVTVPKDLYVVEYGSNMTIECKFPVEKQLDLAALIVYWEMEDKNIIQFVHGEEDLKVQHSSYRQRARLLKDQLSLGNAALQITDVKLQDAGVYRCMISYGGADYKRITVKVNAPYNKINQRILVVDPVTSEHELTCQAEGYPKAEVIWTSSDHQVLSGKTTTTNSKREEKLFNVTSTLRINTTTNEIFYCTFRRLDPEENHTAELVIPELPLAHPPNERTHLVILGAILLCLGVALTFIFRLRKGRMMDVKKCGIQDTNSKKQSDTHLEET
Chain of Programmed cell death 1 ligand 1 (Homo sapiens) (Q9NZQ7 whole entry): as above

For the molecule `N#Cc1cncc(COc2cc(OCc3cccc(-c4ccccc4)c3Br)c(Cl)cc2CN2CCCC[C@H]2C(=O)O)c1`, it took 0.01 nM to reach half-maximal inhibition in series [1] (IC50).
In the case of `Cc1c(COc2cc(OCc3ccnc(C#N)c3)c(CN(C)[C@H](CO)C(=O)O)cc2Cl)cccc1-c1ccc2c(c1)OCCO2`, the Activity in series [2] was determined as 4.2%.
In [3], `Cc1c(COc2cc(OCc3cccc(OS(=O)(=O)[18F])c3)c(CNC(CO)(CO)CO)cc2Cl)cccc1-c1ccc2c(c1)OCCO2` gave a Drug uptake of 3.33 %ID/ml.
`N#Cc1cc(COc2cc(OCc3cccc(-c4ccc5c(c4)OCCO5)c3Br)c(Cl)cc2CN2CCCC[C@H]2C(=O)O)ccn1`: the IC50 – broadly, the point on the concentration scale where inhibition reaches its midpoint – in [1] was found to be 0.001 nM.
For `Cc1c(COc2cc(OCc3ccnc(C#N)c3)c(CN([11CH3])CCO)cc2Cl)cccc1-c1ccc2c(c1)OCCO2`, the Drug uptake in the series on CHO [4] is reported as < 1.2 %ID/cc; in series [5], < 1.2 %ID/cc; in series [6], “Active”; in series [8], “Active”; in series [9], “Active”; in [10] it was “Active”. Also, the Drug uptake entry in [11] is “Active”; in the series on CHO-K1 [12] it was < 1.5 % ID/g; in the series on CHO-K1 [13] it was < 1.2 %ID/cc; in series [14], < 1.2 %ID/cc; in [17] it was “Active”; in series [18] it was “Active”. Moreover, the Drug uptake in the series on CHO [19] is < 1.5 % ID/g. The remaining at 1 h in series [7] and in series [16] was > 99% in each case. For the same molecule, the Drug metabolism result in [15] and in series [20] was “Metabolite_Notdetected” throughout.
Take `Cc1c(COc2cc(OCc3cccc(C#N)c3)c(CNCCNC(=O)CO/N=C/[C@H]([18F])[C@@H](O)[C@H](O)[C@H](O)CO)cc2Cl)cccc1-c1ccc2c(c1)OCCO2`: the results for the Drug uptake in series [21] and in series [22] were 3.98 % ID/g and 1.38 % ID/g, respectively. For the same molecule, in series [23], the Ratio is given as 2.9.
`Cc1cc(CN2CCCCC2C(=O)O)ccc1OCc1cccc(-c2ccccc2)c1C` (configuration not stated) displayed an IC50 in series [24] of 6 nM.
In the case of `CCOC(=O)/C(C#N)=C/c1cccc(C#N)c1`, the Activity in series [25] came to 0%.
Regarding `Cc1c(COc2cc(OCc3cccc(C#N)c3)c(CN3CCN(CCOCCOCCOCC[18F])CC3)cc2Cl)cccc1-c1ccc2c(c1)OCCO2`, the Ratio in series [26] was 3. Moreover, the Drug uptake in [27] is on record as 1.19 %ID/ml; in series [28], 3.53 %ID/ml.
`CCOc1cccc(-c2cccc(COc3cc(OC)c(CNCCNC(C)=O)c(OC)c3)c2C)c1` registered a half-inhibitory concentration (IC50) in [24] of 110 nM.
With `Cc1c(COc2cc(OCc3ccnc(C#N)c3)c(CN(C)CCO)cc2Cl)cccc1-c1ccc2c(c1)OCCO2`, the Activity in [2] was found to be 4.7%.
Consider `COc1cc(OCc2cccc(-c3ccc4c(c3)OCCO4)c2C)cc(OC)c1CNCCNC(C)=O`, for which, in [24], the midpoint of inhibition, the IC50, lay at 6 nM.

The values are drawn from ChEMBL document CHEMBL5335834, “Development and In Vivo Evaluation of Small-Molecule Ligands for Positron Emission Tomography of Immune Checkpoint Modulation Targeting Programmed Cell Death 1 Ligand 1” (J Med Chem, 2024).
